Assay results: ChEMBL document CHEMBL5674881, “The therapeutic properties of resminostat for hepatocellular carcinoma” (2018)
Calls of active or inactive are those of the source. The rule behind the calls is not given here.

Key:
Hep 3B2 [1] = test: Effect on human Hep3B cells assessed as reduction of HDAC global activity at 80 nM incubated for 24 hrs by FluoroFire HDAC Activity Assay Kit relative to control; format: functional; design: scale not given: the % may be the effect or the level left
Method in brief: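 Hep3B cells treated 24 h with 80 nM drug, alone or with 30% SGBS conditioned medium. Lysates made with lysis reagent (15 min, room temperature, shaking), spun, and supernatant used. Preincubated 20 min at 37°C, then Emerald substrate added for 1 h at 37°C. Fluorescence read at Ex 490/Em 525 nm. HeLa nuclear extract as positive control, HeLa extract with trichostatin A as negative control (n = 3).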

Hep 3B2 [2] = test: Anti-proliferative activity against human Hep3B cells assessed as reduced cell proliferation at 80 nM incubated for 24 hrs by Fluoro Fire-Blue ProViaTox assay; format: functional, cell-based
Huh-7 [3] = test: Effect on human Huh-7 cells assessed as reduction in HDAC1 mRNA level at 80 nM incubated for 24 hrs by qRT-PCR analysis; format: functional, cell-based
Method in brief: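 HepG2 (EMEM) and Huh7 (DMEM) cells, both with 10% FBS, treated with 30% differentiated-SGBS conditioned medium with or without 80 nM drug. HDAC1 RNA given as fold change versus untreated cells or between treatments (n = 3).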

Hep 3B2 [4] = test: Anti-proliferative activity against human Hep3B cells assessed as reduction in Vimentin protein expression level by measuring green fluorescence at 80 nM incubated for 24 hrs in presence of SGBS CM by immunofluorescence analysis
Hep 3B2 [5] = test: Anti-proliferative activity against human Hep3B cells assessed as increase in expression at 80 nM incubated for 24 hrs by qRT-PCR analysis
Hep 3B2 [6] = test: Anti-proliferative activity against human Hep3B cells assessed as increase in cleaved Caspase 3/7 level at 80 nM incubated for 24 hrs in presence of SGBS CM by Tetraplex-Assay Kit analysis; format: functional, cell-based
Method in brief: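 Hep3B seeded at 20000 cells/well overnight, then treated with 30% differentiated SGBS conditioned medium with or without resminostat 80 nM for 24 h. Tetraplex caspase substrate buffer added during treatment for real-time cleavage read-out: Caspase 3/7 at Ex 535/Em 620 nm, Caspase 8 at Ex 490/Em 525 nm, Caspase 9 at Ex 370/Em 450 nm. Compared with controls or between treatments; n = 3.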

Hep 3B2 [7] = test: Anti-proliferative activity against human Hep3B cells assessed as reduction in cell viability at 80 nM measured after 24 hrs in presence of 17-AAG by Fluoro Fire-Blue ProViaTox assay; settings: Hep 3B2, time 24.0 hrs
Hep 3B2 [8] = test: Anti-proliferative activity against human Hep3B cells assessed as no change in BAD expression at 80 nM incubated for 24 hrs by qRT-PCR analysis; format: functional, cell-based
Hep 3B2 [9] = test: Downregulation of STAT3 expression in human Hep3B cells at 80 nM incubated for 24 hrs in presence of GSK343 by qRT-PCR analysis; format: functional, cell-based
Method in brief: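 RNA from Hep3B cells treated 24 h with GSK343 (7 nM) alone or with 80 nM drug; EZH2 and STAT3 levels compared between the two treatments. Cells grown in EMEM with 10% FBS, 2 mM L-glutamine, 37°C, 5% CO2.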

Hep 3B2 [10] = test: Anti-proliferative activity against human Hep3B cells assessed as increase in BAX mRNA level at 80 nM incubated for 24 hrs by qRT-PCR analysis; format: functional, cell-based
Hep 3B2 [11] = test: Downregulation of STAT3 mRNA expression in human Hep3B cells at 80 nM incubated for 24 hrs in presence of 17-AAG by qRT-PCR analysis; format: functional, cell-based
Method in brief: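 Hep3B cells given 80 nM drug, 17-AAG (50 nM) or both for 24 h. STAT3 and a gene panel (BCL-2, HSP90, ZFP64) measured at RNA level. Triplicates, three independent experiments, mean ± SD.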

Hep 3B2 [12] = test: Anti-proliferative activity against human Hep3B cells assessed as reduced cell proliferation at 80 nM for 24 hrs in presence of DZNep by Fluoro Fire-Blue ProViaTox assay relative to control; format: functional; design: scale not given: the % may be the effect or the level left
Hep 3B2 [13] = test: Anti-proliferative activity against human Hep3B cells assessed as reduction in cell viability at 80 nM measured after 24 hrs in presence of 17-AAG under SGBS CM treatment by Fluoro Fire-Blue ProViaTox assay relative to control
Hep 3B2 [14] = test: Anti-proliferative activity against human Hep3B cells assessed as reduction in cell viability at 80 nM for 24 hrs in presence of GSK343 by Fluoro Fire-Blue ProViaTox assay relative to control; format: functional
Hep 3B2 [15] = test: Anti-proliferative activity against human Hep3B cells assessed as decrease in VEGF mRNA level at 80 nM incubated for 24 hrs in presence of SGBS CM by qRT-PCR analysis; format: functional, cell-based
Hep 3B2 [16] = test: Anti-proliferative activity against human Hep3B cells assessed as increase in p21 mRNA expression at 80 nM incubated for 24 hrs in presence of SGBS CM by qRT-PCR analysis; format: functional, cell-based
Hep 3B2 [17] = test: Upregulation of BAX expression in human Hep3B cells at 80 nM incubated for 24 hrs by qRT-PCR analysis; format: functional, cell-based
Method in brief: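 RNA levels of BCL-2, BIM, BAX and BAD measured in Hep3B cells after 24 h with 80 nM drug. Triplicates, three independent experiments, t-test.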

Hep 3B2 [18] = test: Downregulation of HDAC expression in human Hep3B cells at 80 nM incubated for 24 hrs in presence of 17-AAG by qRT-PCR analysis; format: functional, cell-based
Hep 3B2 [19] = test: Effect on human Hep3B cells assessed as reduction in HDAC2 mRNA level at 80 nM incubated for 24 hrs in presence of SGBS CM by qRT-PCR analysis; format: functional, cell-based
Method in brief: (§1)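 Hep3B cells exposed to 30% conditioned medium from differentiated SGBS adipocytes, with or without 80 nM drug. HDAC1, 2 and 3 RNA given as fold change versus untreated cells or between treatments.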

Huh-7 [20] = test: Anti-proliferative activity against human Huh-7 cells assessed as reduced cell proliferation at 80 nM incubated for 24 hrs in presence of SGBS CM by Fluoro Fire-Blue ProViaTox assay; format: functional, cell-based
Hep 3B2 [21] = test: Anti-proliferative activity against human Hep3B cells assessed as reduced cell proliferation at 80 nM incubated for 24 hrs in presence of SGBS CM by Fluoro Fire-Blue ProViaTox assay; format: functional, cell-based
Hep 3B2 [22] = test: Anti-proliferative activity against human Hep3B cells assessed as increase in Caspase 8 expression at 80 nM incubated for 24 hrs by qRT-PCR analysis; format: functional, cell-based
Hep 3B2 [23] = test: Anti-proliferative activity against human Hep3B cells assessed as cell proliferation at incubated for 24 hrs by Fluoro Fire-Blue ProViaTox assay; format: functional, cell-based; settings: dose 20-100 nM
Hep 3B2 [24] = test: Effect on human Hep3B cells assessed as reduction in HDAC1 mRNA level at 80 nM incubated for 24 hrs in presence of SGBS CM by qRT-PCR analysis; format: functional, cell-based; method in brief: as §1

`CN(C)Cc1ccc(S(=O)(=O)n2ccc(/C=C/C(=O)NO)c2)cc1` [RESMINOSTAT] was tested, and the Activity (Hep 3B2 [1]) was 62.33%, the Activity (Hep 3B2 [2]) was “Active” and the Activity (Huh-7 [3]) was “Active”. The Activity (Hep 3B2 [4]) was “Active”, the Activity (Hep 3B2 [5]) was “Active” and the Activity (Hep 3B2 [6]) was “Active”. The Activity (Hep 3B2 [7]) was “Active”, the Activity (Hep 3B2 [8]) was “Active” and the Activity (Hep 3B2 [9]) was “Active”. For the same compound, the Activity (Hep 3B2 [10]) was “Active”, the Activity (Hep 3B2 [11]) was “Active” and the Activity (Hep 3B2 [12]) was 11.76%. The Activity (Hep 3B2 [13]) was 31.47%, the Activity (Hep 3B2 [14]) was 21.61% and the Activity (Hep 3B2 [15]) was “Active”. The Activity (Hep 3B2 [16]) was “Active”, the Activity (Hep 3B2 [17]) was “Active” and the Activity (Hep 3B2 [18]) was “Active”. For the same compound, the Activity (Hep 3B2 [19]) was “Active”, the Activity (Huh-7 [20]) was “Active” and the Activity (Hep 3B2 [21]) was “Active”. The Activity (Hep 3B2 [22]) was “Active”, the Activity (Hep 3B2 [23]) was “Dose-Dependent Effect” and the Activity (Hep 3B2 [24]) was “Active”.
